Test system: HEK-293T
Experiment: Multiplex assay against HEK293T;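 for Population Tubulin-Different-Phenotype (%): share of the cells with healthy nuclei that show this phenotype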
Type: toxicity, cell-based
Conditions: human
Method in brief: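 Cells were classed with CellPathfinder machine-learning gating, first as Hoechst high-intensity objects or normal cells, then (normal cells) as healthy, pyknosed or fragmented nuclei, and finally (pyknosed cells) as mitotic or apoptotic. Staining of live cells at seeding used Hoechst33342, BioTracker Green Microtubule Cytoskeleton Dye, MitoTracker Red and Annexin V Alexa Fluor 680, with imaging on a CQ1 microscope at 37°C and 5% CO2 after compound addition. Tubulin, mitochondrial-mass and membrane-permeability phenotypes are per cents of healthy-nucleus cells.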

[1] = 12 h, 1 µM, compound concentration 1 uM, replicate 1
[2] = 12 h, 1 µM, compound concentration 1 uM, replicate 2
[3] = 12 h, 10 µM, compound concentration 10 uM, replicate 1
[4] = 12 h, 10 µM, compound concentration 10 uM, replicate 2
[5] = 24 h, 1 µM, compound concentration 1 uM, replicate 1
[6] = 24 h, 1 µM, compound concentration 1 uM, replicate 2
[7] = 24 h, 10 µM, compound concentration 10 uM, replicate 1
[8] = 24 h, 10 µM, compound concentration 10 uM, replicate 2
[9] = 48 h, 1 µM, compound concentration 1 uM, replicate 1
[10] = 48 h, 1 µM, compound concentration 1 uM, replicate 2
[11] = 48 h, 10 µM, compound concentration 10 uM, replicate 1
[12] = 48 h, 10 µM, compound concentration 10 uM, replicate 2

Question: Which results are given for `Cc1csc2c(N[C@@H](C)CN3CCN(S(=O)(=O)c4ccc(Cl)c(Cl)c4)CC3)ncnc12`?
Answer: Population Apoptotic (%) [1]: 58%; Population Fragmented Nuclei (%) [1]: 12%; Population Healthy Nuclei (%) [1]: 16%; Population Hoechst High Intensity Objects (%) [1]: 19%; Population Membrane Permeable-Phenotype (%) [1]: 6%; Population Mitochondria Different-Phenotype (%) [1]: 96%; Population Mitotic Cells (%) [1]: 41%; Population Normal (%) [1]: 80%; Population Pyknosed Nuclei (%) [1]: 71%; Population Tubulin-Different-Phenotype (%) [1]: 93%; Total Cell Count [1]: 223; Population Apoptotic (%) [2]: 27%; Population Fragmented Nuclei (%) [2]: 5%; Population Healthy Nuclei (%) [2]: 29%; Population Hoechst High Intensity Objects (%) [2]: 13%; Population Membrane Permeable-Phenotype (%) [2]: 14%; Population Mitochondria Different-Phenotype (%) [2]: 47%; Population Mitotic Cells (%) [2]: 72%; Population Normal (%) [2]: 86%; Population Pyknosed Nuclei (%) [2]: 64%; Population Tubulin-Different-Phenotype (%) [2]: 64%; Total Cell Count [2]: 135; Population Apoptotic (%) [3]: 79%; Population Fragmented Nuclei (%) [3]: 9%; Population Healthy Nuclei (%) [3]: 5%; Population Hoechst High Intensity Objects (%) [3]: 11%; Population Membrane Permeable-Phenotype (%) [3]: 20%; Population Mitochondria Different-Phenotype (%) [3]: 90%; Population Mitotic Cells (%) [3]: 20%; Population Normal (%) [3]: 88%; Population Pyknosed Nuclei (%) [3]: 84%; Population Tubulin-Different-Phenotype (%) [3]: 80%; Total Cell Count [3]: 197; Population Apoptotic (%) [4]: 80%; Population Fragmented Nuclei (%) [4]: 5%; Population Healthy Nuclei (%) [4]: 11%; Population Hoechst High Intensity Objects (%) [4]: 8%; Population Membrane Permeable-Phenotype (%) [4]: 9%; Population Mitotic Cells (%) [4]: 19%; Population Normal (%) [4]: 91%; Population Pyknosed Nuclei (%) [4]: 83%; Population Tubulin-Different-Phenotype (%) [4]: 68%; Total Cell Count [4]: 206; Population Apoptotic (%) [5]: 57%; Population Fragmented Nuclei (%) [5]: 16%; Population Healthy Nuclei (%) [5]: 21%; Population Hoechst High Intensity Objects (%) [5]: 18%; Population Membrane Permeable-Phenotype (%) [5]: 4%; Population Mitochondria Different-Phenotype (%) [5]: 93%; Population Mitotic Cells (%) [5]: 42%; Population Normal (%) [5]: 81%; Population Pyknosed Nuclei (%) [5]: 62%; Population Tubulin-Different-Phenotype (%) [5]: 90%; Total Cell Count [5]: 244; Population Apoptotic (%) [6]: 35%; Population Fragmented Nuclei (%) [6]: 10%; Population Healthy Nuclei (%) [6]: 28%; Population Hoechst High Intensity Objects (%) [6]: 7%; Population Membrane Permeable-Phenotype (%) [6]: 8%; Population Mitochondria Different-Phenotype (%) [6]: 44%; Population Mitotic Cells (%) [6]: 64%; Population Normal (%) [6]: 92%; Population Pyknosed Nuclei (%) [6]: 61%; Population Tubulin-Different-Phenotype (%) [6]: 88%; Total Cell Count [6]: 131; Population Apoptotic (%) [7]: 85%; Population Fragmented Nuclei (%) [7]: 12%; Population Healthy Nuclei (%) [7]: 6%; Population Hoechst High Intensity Objects (%) [7]: 16%; Population Membrane Permeable-Phenotype (%) [7]: 27%; Population Mitochondria Different-Phenotype (%) [7]: 90%; Population Mitotic Cells (%) [7]: 14%; Population Normal (%) [7]: 83%; Population Pyknosed Nuclei (%) [7]: 80%; Population Tubulin-Different-Phenotype (%) [7]: 63%; Total Cell Count [7]: 208; Population Apoptotic (%) [8]: 88%; Population Fragmented Nuclei (%) [8]: 5%; Population Healthy Nuclei (%) [8]: 7%; Population Hoechst High Intensity Objects (%) [8]: 9%; Population Membrane Permeable-Phenotype (%) [8]: 0%; Population Mitochondria Different-Phenotype (%) [8]: 85%; Population Mitotic Cells (%) [8]: 11%; Population Normal (%) [8]: 91%; Population Pyknosed Nuclei (%) [8]: 86%; Population Tubulin-Different-Phenotype (%) [8]: 71%; Total Cell Count [8]: 200; Population Apoptotic (%) [9]: 59%; Population Fragmented Nuclei (%) [9]: 16%; Population Healthy Nuclei (%) [9]: 38%; Population Hoechst High Intensity Objects (%) [9]: 17%; Population Membrane Permeable-Phenotype (%) [9]: 5%; Population Mitochondria Different-Phenotype (%) [9]: 80%; Population Mitotic Cells (%) [9]: 40%; Population Normal (%) [9]: 82%; Population Pyknosed Nuclei (%) [9]: 45%; Population Tubulin-Different-Phenotype (%) [9]: 85%; Total Cell Count [9]: 240; Population Apoptotic (%) [10]: 29%; Population Fragmented Nuclei (%) [10]: 10%; Population Healthy Nuclei (%) [10]: 47%; Population Hoechst High Intensity Objects (%) [10]: 8%; Population Membrane Permeable-Phenotype (%) [10]: 17%; Population Mitochondria Different-Phenotype (%) [10]: 44%; Population Mitotic Cells (%) [10]: 70%; Population Normal (%) [10]: 91%; Population Pyknosed Nuclei (%) [10]: 42%; Population Tubulin-Different-Phenotype (%) [10]: 89%; Total Cell Count [10]: 159; Population Apoptotic (%) [11]: 47%; Population Fragmented Nuclei (%) [11]: 23%; Population Healthy Nuclei (%) [11]: 4%; Population Hoechst High Intensity Objects (%) [11]: 17%; Population Membrane Permeable-Phenotype (%) [11]: 25%; Population Mitochondria Different-Phenotype (%) [11]: 62%; Population Mitotic Cells (%) [11]: 52%; Population Normal (%) [11]: 82%; Population Pyknosed Nuclei (%) [11]: 72%; Population Tubulin-Different-Phenotype (%) [11]: 87%; Total Cell Count [11]: 229; Population Apoptotic (%) [12]: 74%; Population Fragmented Nuclei (%) [12]: 4%; Population Healthy Nuclei (%) [12]: 21%; Population Hoechst High Intensity Objects (%) [12]: 13%; Population Membrane Permeable-Phenotype (%) [12]: 8%; Population Mitochondria Different-Phenotype (%) [12]: 78%; Population Mitotic Cells (%) [12]: 25%; Population Normal (%) [12]: 86%; Population Pyknosed Nuclei (%) [12]: 73%; Population Tubulin-Different-Phenotype (%) [12]: 67%; Total Cell Count [12]: 199

— ChEMBL document CHEMBL4689842, “EUbOPEN Chemogenomics Library wave 1” (2021)
